Test results from ChEMBL document CHEMBL1828562, “Aryl H-phosphonates 17: (N-aryl)phosphoramidates of pyrimidine nucleoside analogues and their synthesis, selected properties, and anti-HIV activity” (J Med Chem, 2011).
Activity calls are given as the source filed them. The rule behind the calls is not given here.

How the values were obtained:
[1] = test system: Human immunodeficiency virus 1; experiment: Antiviral activity against HIV1 infected in human CEM-T4 cells assessed as reduction in viral protein p24 production preincubated for 24 hrs measured after 8 days by MTT assay; type: functional, organism-based; settings: Human immunodeficiency virus 1, CEM-T4
Outline: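 CEM-T4 cells, 20000 per well in 200 μL, preincubated 24 h at 37 °C, 5% CO2 in RPMI/10% FCS containing compound at 0,001–20 μM. Cells then inoculated with a known amount of HIV. Viral p24 read after 8 days by the MTT method. Triplicate cultures per concentration.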

[2] = Chemical stability of the compound in RPMI cell culture media assessed as half life at 2 mM; type: physicochemical
Outline: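 Compound at 2 mM incubated in RPMI/FBS 9:1 (v/v) at 37 °C. Decomposition followed by HPLC on a C18 column. Half-life calculated from the degradation course.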

[3] = test system: Human immunodeficiency virus 1; experiment: Antiviral activity against HIV1 infected in human CEM/TK- cells assessed as inhibition of virus-induced cytopathogenicity; type: functional, organism-based
[4] = Cytotoxicity against human CEM-T4 cells assessed as cell viability at 50 uM after 7 days by MTT assay; type: cell-based; settings: cem-t4, 168 h
Outline: (§1)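 CEM-T4 cells cultured at 37 °C, 5% CO2 in RPMI/10% FCS containing compound, with neat medium as control. After 7 days, MTT (5 mg/mL solution) added for 3 h at 37 °C. Cells centrifuged, supernatant removed, formazan dissolved in DMSO and read at 560 nm. CC50 and CC90 determined on mock-infected cells.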

[5] = Dissociation constant, pKa of the compound in aqueous solution; type: physicochemical
[6] = Selectivity index, ratio of CC50 for human CEM-T4 cells to EC50 for HIV1 infected human CEM-T4 cells; type: toxicity, cell-based; settings: read-out: Ratio CC50/EC50
Outline: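 Selectivity index calculated as CC50/EC50, both measured in CEM-T4 cells, and rounded.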

[7] = Cytotoxicity against human CEM-T4 cells assessed as cell viability after 7 days by MTT assay; type: cell-based; outline: as §1
[8] = test system: Human immunodeficiency virus 1; experiment: Antiviral activity against HIV1 infected in human CEM/TK+ cells assessed as inhibition of virus-induced cytopathogenicity; type: functional, organism-based
[9] = target: Human immunodeficiency virus type 1 reverse transcriptase (Human immunodeficiency virus 1) (UniProt Q72547); experiment: Inhibition of HIV1 recombinant reverse transcriptase at <= 3 uM preincubated for 5 mins measured after 1 hr by electrophoresis analysis
Outline: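 Recombinant HIV-1 RT preincubated 5 min at 45 °C with compound in 50 mM Tris-HCl pH 8.3, 75 mM KCl, 3 mM MgCl2, 10 mM DTT. Started with dNTPs (50 μM final) and run 60 min at 45 °C. Products resolved on 12% denaturing PAGE and imaged by autoradiography. Fully extended product quantified.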

[10] = Cytotoxicity against human CEM-T4 cells assessed as cell viability at 200 uM after 7 days by MTT assay; type: cell-based; settings: cem-t4, 168 h; outline: as §1
[11] = Chemical stability of the compound in RPMI cell culture media assessed as compound decomposition by HPLC analysis in presence of human MT4 cells; type: ADME, cell-based
Outline: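 Compound incubated at 37 °C in RPMI cell culture medium in the presence of MT-4 cells. Degradation rate and decomposition products followed by HPLC on a C18 column.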

[12] = Cytotoxicity against human CEM-T4 cells assessed as cell viability at 30 uM after 7 days by MTT assay; type: cell-based; settings: cem-t4, 168 h; outline: as §1

SMILES	EC50 [1] [nM]	EC90 [1] [nM]	half-life at 2000 µM [2] [h]	inhibition [3]	Activity [4]	pKa [5]	selectivity ratio [6]	CC50 at 168 h [7] [nM]	CC90 at 168 h [7] [nM]	inhibition [8]	inhibition [9]	Activity [10]	Stability [11]	Activity [12]
O=c1ccn([C@H]2CC[C@@H](COP(=O)(O)Nc3ccncc3)O2)c(=O)[nH]1	200	1350	32.1	inactive	Non-toxic	< 8	> 250	–	–	–	–	–	–	–
CCN(CC)CC.Cc1cn([C@H]2C[C@H](N=[N+]=[N-])[C@@H](COP(=O)(O)Nc3ccc(Cl)cc3)O2)c(=O)[nH]c1=O	20	100	> 120	inactive	–	–	14500	290000	360000	–	–	–	–	–
Cc1cn([C@H]2C[C@H](N=[N+]=[N-])[C@@H](COP(=O)(O)Nc3ccncc3)O2)c(=O)[nH]c1=O	1.1	6	> 120	inactive	–	< 8	> 182000	–	–	Active	inactive	Non-toxic	Stable	–
Nc1ccccn1 [2-AMINOPYRIDINE]	> 20000	> 20000	–	–	–	–	< 10	–	–	–	–	Non-toxic	–	–
CCN(CC)CC.Cc1cn([C@H]2C[C@H](N=[N+]=[N-])[C@@H](COP(=O)(O)Nc3ccccc3)O2)c(=O)[nH]c1=O	600	> 10000	> 120	inactive	–	–	> 300	> 200000	> 200000	–	–	–	–	–
Cc1cn([C@H]2C[C@H](N=[N+]=[N-])[C@@H](CO)O2)c(=O)[nH]c1=O [ZIDOVUDINE]	< 2	5	–	–	–	–	> 100000	> 200000	> 200000	–	–	–	–	–
Cc1cn([C@H]2C[C@H](N=[N+]=[N-])[C@@H](COP(=O)(O)O)O2)c(=O)[nH]c1=O [AZIDOTHYMIDINE MONOPHOSPHATE]	10	–	3.6	–	–	–	10000	100000	–	–	–	–	–	–
Nc1cccnc1	> 20000	> 20000	–	–	–	6.03	< 10	–	–	–	–	Non-toxic	–	–
Nc1ccc(Cl)cc1 [4-CHLOROANILINE]	–	–	–	–	–	3.99	–	–	–	–	–	–	–	–
O=c1ccn([C@H]2CC[C@@H](COP(=O)(O)Nc3cccnc3)O2)c(=O)[nH]1	> 10000	> 10000	27.9	inactive	–	–	< 3	–	–	–	–	–	–	Non-toxic
Cc1cn([C@H]2C[C@H](N=[N+]=[N-])[C@@H](COP(=O)(O)Nc3cccnc3)O2)c(=O)[nH]c1=O	2.3	9	73.3	inactive	–	–	> 87000	–	–	Active	inactive	Non-toxic	Stable	–
COc1ccc(N)cc1	–	–	–	–	–	4.58	–	–	–	–	–	–	–	–
O=c1ccn([C@H]2CC[C@@H](COP(=O)(O)Nc3ccccc3)O2)c(=O)[nH]1	–	–	–	inactive	–	–	–	–	–	–	–	–	–	–
Nc1ccncc1 [DALFAMPRIDINE]	> 20000	> 20000	–	–	–	9.13	< 10	–	–	–	–	Non-toxic	–	–
